In ChEMBL document CHEMBL4354800, “Amphiphilic nebramine-based hybrids Rescue legacy antibiotics from intrinsic resistance in multidrug-resistant Gram-negative bacilli” (Eur J Med Chem, 2019):

How the values were obtained:
[1] = tested on: HepG2; assay: Cytotoxicity against human HepG2 cells at 50 uM incubated for 48 hrs by PrestoBlue dye based fluorescence assay; assay type: cell-based; conditions: hepg2, 48 h
[2] = tested on: Pseudomonas aeruginosa; assay: Synergistic antibacterial activity against MDR/XDR Pseudomonas aeruginosa isolate 100036 harboring GyrA T83I mutant assessed as fractional inhibitory concentration index in presence of minocycline incubated for 18 hrs by broth microdilution method; assay type: functional
How it was run: (§1)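 Checkerboard synergy assay. Antibiotic and adjuvant in twofold dilutions in Mueller-Hinton broth. Inoculum 5 × 10^5 CFU/mL from a 0.5 McFarland suspension, 18 h at 37 °C, MIC read by turbidity and confirmed at 590 nm. FIC = MIC in combination / MIC alone for each agent, FICI = sum. Interpreted as ≤0.5 synergy, 0.5–4 no interaction, >4 antagonism.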

[3] = tested on: Pseudomonas aeruginosa; assay: Synergistic antibacterial activity against MDR/XDR Pseudomonas aeruginosa isolate 101885 harboring T83I mutant assessed as fractional inhibitory concentration index in presence of minocycline incubated for 18 hrs by broth microdilution method; assay type: functional; how it was run: as §1
[4] = tested on: Pseudomonas aeruginosa; assay: Synergistic antibacterial activity against wild type Pseudomonas aeruginosa PAO1 assessed as fractional inhibitory concentration index in presence of moxifloxacin incubated for 18 hrs by broth microdilution method; assay type: functional; how it was run: as §1
[5] = tested on: Pseudomonas aeruginosa; assay: Synergistic antibacterial activity against MDR/XDR Pseudomonas aeruginosa isolate PA259-96918 harboring GyrA T83I mutant assessed as fractional inhibitory concentration index in presence of ciprofloxacin incubated for 18 hrs by broth microdilution method; assay type: functional; how it was run: as §1
[6] = tested on: Pseudomonas aeruginosa; assay: Synergistic antibacterial activity against MDR/XDR Pseudomonas aeruginosa isolate PA262-101856 harboring GyrA T83I mutant assessed as fractional inhibitory concentration index in presence of rifampicin incubated for 18 hrs by broth microdilution method; assay type: functional; how it was run: as §1
[7] = tested on: Enterobacter cloacae; assay: Antimicrobial activity against Enterobacter cloacae 117029 incubated for 18 hrs by broth dilution method; assay type: functional; conditions: Enterobacter cloacae, 117029, 18 h
How it was run: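 CLSI broth microdilution. Overnight cultures were adjusted to 0.5 McFarland in saline, diluted 1:50 in Mueller-Hinton broth, and inoculated at a final 5 × 10^5 CFU/mL. Compounds were tested as 2-fold serial dilutions and incubated 18 h at 37 °C. MIC was the lowest concentration with no visible turbidity, confirmed by absorbance at 590 nm.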

[8] = tested on: Pseudomonas aeruginosa; assay: Antimicrobial activity against MDR/XDR Pseudomonas aeruginosa isolate 100036 harboring GyrA Thr83Ile mutant incubated for 18 hrs by broth microdilution method; assay type: functional; conditions: isolate 100036, 18 h
How it was run: (§2)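 Broth microdilution per CLSI: overnight cultures set to 0.5 McFarland in saline, diluted 1:50 in Mueller-Hinton broth to a final 5 × 10^5 CFU/mL, added to 2-fold serial dilutions, incubated 18 h at 37 °C; MIC is the lowest concentration without visible turbidity, confirmed at 590 nm.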

[9] = tested on: Pseudomonas aeruginosa; assay: Synergistic antibacterial activity against MDR/XDR Pseudomonas aeruginosa isolate 101885 harboring GyrA T83I mutant assessed as fractional inhibitory concentration index in presence of moxifloxacin incubated for 18 hrs by broth microdilution method; assay type: functional; how it was run: as §1
[10] = tested on: Pseudomonas aeruginosa; assay: Synergistic antibacterial activity against MDR/XDR Pseudomonas aeruginosa isolate 100036 harboring GyrA T83I mutant assessed as fractional inhibitory concentration index in presence of moxifloxacin incubated for 18 hrs by broth microdilution method; assay type: functional; how it was run: as §1
[11] = tested on: Pseudomonas aeruginosa; assay: Synergistic antibacterial activity against MDR/XDR Pseudomonas aeruginosa isolate PA260-97103 harboring GyrA T83I mutant assessed as fractional inhibitory concentration index in presence of minocycline incubated for 18 hrs by broth microdilution method; assay type: functional; how it was run: as §1
[12] = tested on: Pseudomonas aeruginosa; assay: Synergistic antibacterial activity against MDR/XDR Pseudomonas aeruginosa isolate 91433 devoid of GyrA T83I mutant assessed as fractional inhibitory concentration index in presence of minocycline incubated for 18 hrs by broth microdilution method; assay type: functional; how it was run: as §1
[13] = tested on: Pseudomonas aeruginosa; assay: Antimicrobial activity against MDR/XDR Pseudomonas aeruginosa isolate 101885 harboring GyrA Thr83Ile mutant incubated for 18 hrs by broth microdilution method; assay type: functional; conditions: isolate 101885, 18 h; how it was run: as §2
[14] = tested on: Pseudomonas aeruginosa; assay: Synergistic antibacterial activity against MDR/XDR Pseudomonas aeruginosa isolate 100036 harboring GyrA T83I mutant assessed as fractional inhibitory concentration index in presence of ciprofloxacin incubated for 18 hrs by broth microdilution method; assay type: functional; how it was run: as §1
[15] = tested on: Pseudomonas aeruginosa; assay: Synergistic antibacterial activity against MDR/XDR Pseudomonas aeruginosa isolate PA264-104354 harboring T83I mutant assessed as fractional inhibitory concentration index in presence of rifampicin incubated for 18 hrs by broth microdilution method; assay type: functional; how it was run: as §1
[16] = tested on: Pseudomonas aeruginosa; assay: Synergistic antibacterial activity against MDR/XDR Pseudomonas aeruginosa isolate 101243 devoid of GyrA T83I mutant assessed as fractional inhibitory concentration index in presence of moxifloxacin incubated for 18 hrs by broth microdilution method; assay type: functional; how it was run: as §1
[17] = tested on: Pseudomonas aeruginosa; assay: Antimicrobial activity against MDR/XDR Pseudomonas aeruginosa isolate PA264-104354 harboring GyrA Thr83Ile mutant incubated for 18 hrs by broth microdilution method; assay type: functional; conditions: isolate PA264-104354, 18 h; how it was run: as §2
[18] = tested on: Pseudomonas aeruginosa; assay: Synergistic antibacterial activity against MDR/XDR Pseudomonas aeruginosa isolate PA260-97103 harboring GyrA T83I mutant assessed as fractional inhibitory concentration index in presence of moxifloxacin incubated for 18 hrs by broth microdilution method; assay type: functional; how it was run: as §1
[19] = tested on: Pseudomonas aeruginosa; assay: Synergistic antibacterial activity against MDR/XDR Pseudomonas aeruginosa isolate 101885 harboring GyrA T83I mutant assessed as fractional inhibitory concentration index in presence of ciprofloxacin incubated for 18 hrs by broth microdilution method; assay type: functional; how it was run: as §1
[20] = tested on: Pseudomonas aeruginosa; assay: Synergistic antibacterial activity against MDR/XDR Pseudomonas aeruginosa isolate 91433 devoid of GyrA T83I mutant assessed as fractional inhibitory concentration index in presence of ciprofloxacin incubated for 18 hrs by broth microdilution method; assay type: functional; how it was run: as §1
[21] = tested on: Pseudomonas aeruginosa; assay: Antimicrobial activity against MDR/XDR Pseudomonas aeruginosa isolate 91433 devoid of GyrA Thr83Ile mutant incubated for 18 hrs by broth microdilution method; assay type: functional; conditions: isolate 91433, 18 h; how it was run: as §2
[22] = tested on: Pseudomonas aeruginosa; assay: Synergistic antibacterial activity against MDR/XDR Pseudomonas aeruginosa isolate PA260-97103 harboring GyrA T83I mutant assessed as fractional inhibitory concentration index in presence of rifampicin incubated for 18 hrs by broth microdilution method; assay type: functional; how it was run: as §1
[23] = tested on: Klebsiella pneumoniae; assay: Synergistic antibacterial activity against Klebsiella pneumoniae 116381 assessed as fractional inhibitory concentration index in presence of rifampicin incubated for 18 hrs by broth dilution method; assay type: functional
How it was run: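 Checkerboard titration of the adjuvant against the antibiotic, run under the CLSI microdilution conditions (MHB, 5 × 10^5 CFU/mL, 18 h, 37 °C). Each agent's FIC is its MIC in combination divided by its MIC alone; FICI is the sum of the two FICs. FICI ≤0.5 was read as synergy, >0.5–4.0 as no interaction, and >4.0 as antagonism.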

[24] = tested on: Pseudomonas aeruginosa; assay: Antimicrobial activity against MDR/XDR Pseudomonas aeruginosa isolate 101243 devoid of GyrA Thr83Ile mutant incubated for 18 hrs by broth microdilution method; assay type: functional; conditions: isolate 101243, 18 h; how it was run: as §2
[25] = tested on: Pseudomonas aeruginosa; assay: Antimicrobial activity against MDR/XDR Pseudomonas aeruginosa isolate PA262-101856 harboring GyrA Thr83Ile mutant incubated for 18 hrs by broth microdilution method; assay type: functional; conditions: isolate PA262-101856, 18 h; how it was run: as §2
[26] = tested on: HEK293; assay: Cytotoxicity against HEK293 cells at 50 uM incubated for 48 hrs in presence of 50 uM rifampicin by PrestoBlue dye based fluorescence assay; assay type: cell-based; conditions: human, hek293, 48 h

Row | Structure (SMILES) | Activity [1] | fractional inhibitory concentration index (FICI) [2] | fractional inhibitory concentration index (FICI) [3] | fractional inhibitory concentration index (FICI) [4] | fractional inhibitory concentration index (FICI) [5] | fractional inhibitory concentration index (FICI) [6] | MIC [7] [µg/mL] | MIC [8] [µg/mL] | fractional inhibitory concentration index (FICI) [9] | fractional inhibitory concentration index (FICI) [10] | fractional inhibitory concentration index (FICI) [11] | fractional inhibitory concentration index (FICI) [12] | MIC [13] [µg/mL] | fractional inhibitory concentration index (FICI) [14] | fractional inhibitory concentration index (FICI) [15] | fractional inhibitory concentration index (FICI) [16] | MIC [17] [µg/mL] | fractional inhibitory concentration index (FICI) [18] | fractional inhibitory concentration index (FICI) [19] | fractional inhibitory concentration index (FICI) [20] | also measured
1 | COc1c(N2C[C@@H]3CCCN(CCCCCCCCCCCCO[C@@H]4[C@@H](O)[C@H](N)C[C@H](N)[C@H]4O[C@H]4O[C@H](CN)[C@@H](O)C[C@H]4N)[C@@H]3C2)c(F)cc2c(=O)c(C(=O)O)cn(C3CC3)c12.Cl.Cl.Cl.Cl.Cl | Non-Toxic | 0.06 | 0.07 | 0.25 | 0.25 - 0.27 | 0.008 - 0.02 | 32 | 128 | 0.25 | 0.08 | 0.09 | 0.19 | 128 | 0.56 | 0.02 | 0.16 | 256 | 0.13 | >1 | 0.25 | MIC [21]: 32 µg/mL; fractional inhibitory concentration index (FICI) [22]: 0.06; fractional inhibitory concentration index (FICI) [23]: 0.002 - 0.006; MIC [24]: 64 µg/mL; MIC [25]: > 256 µg/mL; Activity [26]: Non-Toxic
2 | Cl.Cl.Cl.Cl.Cl.NC[C@H]1O[C@H](O[C@H]2[C@H](OCCCCCCCCCCCCN3CCN(c4cc5c(cc4F)c(=O)c(C(=O)O)cn5C4CC4)CC3)[C@@H](O)[C@H](N)C[C@@H]2N)[C@H](N)C[C@@H]1O | Non-Toxic | – | – | – | – | – | 32 | – | – | – | – | – | – | – | 0.039 | – | 128 | – | – | – | fractional inhibitory concentration index (FICI) [23]: <=0.039; Activity [26]: Non-Toxic
3 | Cl.Cl.Cl.Cl.Cl.Cl.NC[C@H]1O[C@H](O[C@H]2[C@H](OCCCCCCCCCCN3CCN(Cc4cccc5ccccc45)CC3)[C@@H](O)[C@H](N)C[C@@H]2N)[C@H](N)C[C@@H]1O | – | 0.031 - 0.033 | 0.04 | 0.05 | 0.063 - 0.078 | 0.02 | – | > 512 | 0.07 | 0.063 - 0.07 | 0.09 | 0.19 | 512 | 0.125 - 0.133 | – | 0.13 | – | 0.08 | 0.13 | 0.38 | MIC [21]: 32 µg/mL; fractional inhibitory concentration index (FICI) [22]: 0.05; MIC [24]: 512 µg/mL; MIC [25]: 512 µg/mL
